For data set [1], the target named is T1, Inosine-5'-monophosphate dehydrogenase (Pseudomonas aeruginosa (strain ATCC 15692 / DSM 22644 / CIP 104116 / JCM14847 / LMG 12228 / 1C / PRS 101 / PAO1)) (UniProt Q9HXM5).
T1 sequence (whole entry): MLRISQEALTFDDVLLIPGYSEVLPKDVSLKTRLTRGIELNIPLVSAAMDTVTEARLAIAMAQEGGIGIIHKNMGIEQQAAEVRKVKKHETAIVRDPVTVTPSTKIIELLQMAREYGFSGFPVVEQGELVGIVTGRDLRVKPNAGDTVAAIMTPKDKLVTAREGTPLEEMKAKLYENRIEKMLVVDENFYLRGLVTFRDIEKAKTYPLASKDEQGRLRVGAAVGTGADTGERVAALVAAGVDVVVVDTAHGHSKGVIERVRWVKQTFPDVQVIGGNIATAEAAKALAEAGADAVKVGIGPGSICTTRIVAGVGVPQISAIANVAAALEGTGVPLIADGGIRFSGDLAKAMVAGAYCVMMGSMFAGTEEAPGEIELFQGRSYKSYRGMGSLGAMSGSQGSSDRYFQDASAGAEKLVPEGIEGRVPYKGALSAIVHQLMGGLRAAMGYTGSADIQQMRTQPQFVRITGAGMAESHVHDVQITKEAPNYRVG
Briefly: Inhibition of Pseudomonas aeruginosa IMPDH extracted form Escherichia coli BL21 (DE3)pDIA17 assessed as formation of NADH at 50 uM relative to control. The gist of the method:
(§1)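 His-tagged wild-type IMPDH (E. coli, P. aeruginosa or S. aureus) made in E. coli BL21(DE3)/pDIA17, purified by metal-affinity then gel filtration. NADH formation followed at 340 nm, 30 °C, with 0.2 mM IMP, 0.4 mM NAD⁺, 0.2 mM MgATP, 2 mM MgCl₂. Buffers: pa Tris-HCl 50 mM pH 8; ec Tris-HCl 50 mM pH 8, KCl 50 mM; sa Na₂CO₃ 50 mM pH 9.2, KCl 20 mM. Compound at 50 μM; % inhibition vs compound-free activity.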

Data set [2] has as its target T2, Inosine-5'-monophosphate dehydrogenase (Pseudomonas aeruginosa (strain ATCC 15692 / DSM 22644 / CIP 104116 / JCM14847 / LMG 12228 / 1C / PRS 101 / PAO1), UniProt Q9HXM5).
T2 sequence (Q9HXM5 whole entry): T1 sequence (whole entry)
Briefly: Inhibition of Pseudomonas aeruginosa IMPDH extracted form Escherichia coli BL21 (DE3)pDIA17 assessed as formation of NADH. The note with it: read-out: I50.

Data set [3] concerns the target T3, Inosine-5'-monophosphate dehydrogenase (Escherichia coli K-12) (UniProt P0ADG7).
T3 sequence (whole entry): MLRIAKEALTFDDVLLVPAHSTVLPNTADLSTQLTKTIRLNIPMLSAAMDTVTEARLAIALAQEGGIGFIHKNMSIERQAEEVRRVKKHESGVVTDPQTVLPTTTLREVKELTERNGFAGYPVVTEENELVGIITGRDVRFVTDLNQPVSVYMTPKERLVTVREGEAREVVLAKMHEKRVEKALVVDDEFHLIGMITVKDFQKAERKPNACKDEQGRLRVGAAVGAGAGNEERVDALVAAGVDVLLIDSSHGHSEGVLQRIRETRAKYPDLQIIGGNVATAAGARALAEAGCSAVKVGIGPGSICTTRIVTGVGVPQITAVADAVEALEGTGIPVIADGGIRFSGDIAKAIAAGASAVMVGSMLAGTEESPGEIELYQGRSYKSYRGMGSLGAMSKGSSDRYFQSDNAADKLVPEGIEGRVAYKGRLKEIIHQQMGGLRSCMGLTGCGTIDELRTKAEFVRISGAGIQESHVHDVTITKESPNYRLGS
Put plainly: Inhibition of Escherichia coli IMPDH extracted form Escherichia coli BL21 (DE3)pDIA17 assessed as formation of NADH at 50 uM relative to control. Summed up:
as §1

The subject of data set [4] is Staphylococcus aureus. Briefly: Inhibition of Staphylococcus aureus IMPDH extracted form Escherichia coli BL21 (DE3)pDIA17 assessed as formation of NADH at 50 uM relative to control. Summed up:
as §1

The target of data set [5] is Inosine-5'-monophosphate dehydrogenase 2 (Homo sapiens) (UniProt P12268). Put plainly: Inhibition of human IMPDH2 extracted form Escherichia coli BL21 (DE3)pDIA17 assessed as formation of NADH at 50 uM.
Inosine-5'-monophosphate dehydrogenase 2 (Homo sapiens), sequence (P12268 2-514 limits assumed): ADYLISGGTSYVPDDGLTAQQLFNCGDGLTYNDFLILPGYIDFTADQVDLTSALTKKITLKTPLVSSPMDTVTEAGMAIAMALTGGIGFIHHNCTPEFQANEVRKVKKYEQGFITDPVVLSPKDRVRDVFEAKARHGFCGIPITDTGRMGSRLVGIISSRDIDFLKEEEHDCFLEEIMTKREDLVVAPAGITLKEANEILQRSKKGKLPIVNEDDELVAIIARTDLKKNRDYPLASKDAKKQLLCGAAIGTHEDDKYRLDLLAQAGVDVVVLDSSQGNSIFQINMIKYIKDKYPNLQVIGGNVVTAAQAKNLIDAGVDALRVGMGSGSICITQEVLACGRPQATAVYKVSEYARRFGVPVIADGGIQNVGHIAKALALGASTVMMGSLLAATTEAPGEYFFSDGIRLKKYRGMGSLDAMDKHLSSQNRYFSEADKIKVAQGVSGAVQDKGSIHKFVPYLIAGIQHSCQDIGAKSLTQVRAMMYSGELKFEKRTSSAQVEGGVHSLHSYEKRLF
The subject of data set [6] is Staphylococcus aureus. Put plainly: Antibacterial activity against methicillin-resistant Staphylococcus aureus ATCC 43300 assessed as growth inhibition at 32 ug/ml relative to control. In kind it is functional.
The next data set deals with Escherichia coli. Put plainly: Inhibition of Escherichia coli IMPDH delta Bateman domain extracted form Escherichia coli BL21 (DE3)pDIA17 assessed as formation of NADH at 50 uM relative to control. Summed up:
(§2)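 Bateman-domain-deleted IMPDH (E. coli or P. aeruginosa), His-tagged, made in E. coli BL21(DE3)/pDIA17. NADH formation at 340 nm, 30 °C, 0.2 mM IMP, 0.4 mM NAD⁺, 0.2 mM MgATP, 2 mM MgCl₂. Buffer: ec Tris-HCl 50 mM pH 9, KCl 100 mM; pa Tris-HCl 50 mM pH 8, KCl 100 mM. Compound 50 μM; % inhibition relative to uninhibited enzyme.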

Data set [7] is described as follows: Inhibition of Escherichia coli IMPDH delta Bateman domain extracted form Escherichia coli BL21 (DE3)pDIA17 assessed as formation of NADH. The note with it: read-out: I50. Summed up: (§3)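 Bateman-domain-deleted IMPDH (E. coli or P. aeruginosa) from E. coli BL21(DE3)/pDIA17; NADH at 340 nm, 30 °C, 0.2 mM IMP, 0.4 mM NAD⁺, 0.2 mM MgATP, 2 mM MgCl₂; buffers as per variant (ec Tris-HCl pH 9/KCl 100 mM; pa Tris-HCl pH 8/KCl 100 mM). I50 by dose-response logistic fit, at least three experiments.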

Another data set has as its system Pseudomonas aeruginosa. Briefly: Inhibition of Pseudomonas aeruginosa IMPDH delta Bateman domain extracted form Escherichia coli BL21 (DE3)pDIA17 assessed as formation of NADH at 50 uM relative to control. Summed up: as §2
The nature of data set [8]: Inhibition of Pseudomonas aeruginosa IMPDH delta Bateman domain extracted form Escherichia coli BL21 (DE3)pDIA17 assessed as formation of NADH. The note with it: read-out: I50. The gist of the method:
as §3

Data set [9] deals with T1, Inosine-5'-monophosphate dehydrogenase (Pseudomonas aeruginosa (strain ATCC 15692 / DSM 22644 / CIP 104116 / JCM14847 / LMG 12228 / 1C / PRS 101 / PAO1)). Briefly: Non-competitive inhibition of Pseudomonas aeruginosa IMPDH in presence of 2 mM NAD+ by Michaelis-Menten equation. The gist of the method: (§4)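 Steady-state kinetics of P. aeruginosa ΔBateman IMPDH: initial rates (NADH at 340 nm, 30 °C, Tris-HCl 50 mM pH 8, KCl 100 mM) measured across variable IMP at saturating 2 mM NAD⁺, without or with several inhibitor concentrations; data from at least three experiments fitted to Michaelis–Menten and shown as Lineweaver-Burk plots.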

For data set [10] the target is unchanged. Briefly: Non-competitive inhibition of Pseudomonas aeruginosa IMPDH by Lineweaver-Burk plot analysis. Summed up: as §4
Data set [11] relates to Mycobacterium tuberculosis. Put plainly: Inhibition of Mycobacterium tuberculosis TMP kinase using 0.05 dTMP and 0.5 mM MgATP by measuring NADH consumption at 20 uM by coupled spectrophotometric assay. Summed up: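 Recombinant M. tuberculosis TMP kinase; activity at 30 °C by NADH consumption at 340 nm in a pyruvate kinase/lactate dehydrogenase/nucleoside diphosphate kinase coupled assay (2 units each). Medium: 50 mM Tris-HCl pH 7.4, 50 mM KCl, 2 mM MgCl2, 0.2 mM NADH, 1 mM phosphoenolpyruvate. ATP held at 0.5 mM and dTMP at 0.05 mM; compound at 20 μM.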

Data set [12] relates to Caco-2. Briefly: Cytotoxicity against human Caco-2 cells assessed as cell viability at 1 uM measured after 72 hrs by Alamar blue assay. In kind it is toxicity, cell-based. The conditions noted are these: caco-2, 72 h. Summed up:
(§5)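 Confluent Caco-2 monolayers (seeded 1.10⁵ cells/cm², 48 h growth; DMEM 25 mM glucose, 10 % FBS, NEAA, 37 °C, 5 % CO₂) exposed 72 h; vehicle 0.1 % DMSO, 0.2 % Triton X-100 as cytotoxic control. Rinsed with PBS, 5 % Alamar Blue in FBS-free medium 30 min at 37 °C; resorufin fluorescence (ex 530/em 570 nm) relative to DMSO. Mean ± SEM, three independent experiments.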
(The colour change of resazurin is a common sign of viable cells or microbes.)

Data set [13] relates to Caco-2. Put plainly: Cytotoxicity against human Caco-2 cells assessed as cell viability at 10 uM measured after 72 hrs by Alamar blue assay. The note with it: caco-2, 72 h. It is filed as toxicity, cell-based. The gist of the method:
as §5

Data set [14] is described as follows: Metabolic stability in mouse liver microsomes assessed as recovery in presence of NADPH measured after 120 mins. It is filed as ADME, Microsome. The note with it: read-out: Drug recovery. For orientation: Microsomes from liver hold many membrane-bound enzymes, among them those of drug oxidation.
Data set [15] is described as follows: Metabolic stability in mouse liver microsomes assessed as recovery in absence of NADPH measured after 120 mins. In kind it is ADME, Microsome. The note with it: read-out: Drug recovery.

The values below come from ChEMBL document CHEMBL6083235, “Synthesis, evaluation and mechanistic insights of novel IMPDH inhibitors targeting ESKAPEE bacteria” (Eur J Med Chem, 2024).

The source made the active and inactive calls. No cut-off for these calls is given here.

For orientation: inhibition means the relative decrease from the control value, in per cent. With `CC(C)(NC(=O)Nc1ccc(Cl)c([N+](=O)[O-])c1)c1cccc(-c2cn[nH]c2)c1`, the inhibition in data set [1] was 97%; in data set [3], 89%; in the data set with Staphylococcus aureus [4], 93%; with Escherichia coli, 84%; with Pseudomonas aeruginosa, 99%. Further, the IC50 in data set [2] was 130 nM; in data set [7] it was 5510 nM; in [8], 170 nM. For the same compound, the inhibition entry in data set [5] and in [11] was “inactive” throughout. Besides, the inhibition at 32 µg/mL in the data set on Staphylococcus aureus [6] is 61.7%. Moreover, the inhibition entry in data set [9] and in data set [10] was “Active” each time. Further, the Activity entry in the data set with Caco-2 [12] and in the data set with Caco-2 [13] was “Non-toxic” each time. For the same compound, the remaining at 2 h in data set [14] and in data set [15] was above 95% throughout.

As to `CC(C)(NC(=O)NCc1ccccc1)c1cccc(-c2ccccc2)c1`, in data set [1], the inhibition was determined as 16%.

As to `CC(C)(NC(=O)Nc1ccc(Cl)c([N+](=O)[O-])c1)c1cccc(-c2cccs2)c1`, the inhibition in data set [1] turned out to be 96%. The IC50 in [2] was 140 nM.

Take `CC(C)(NC(=O)Nc1ccc(Cl)c([N+](=O)[O-])c1)c1cccc(-c2cn(C(c3ccccc3)(c3ccccc3)c3ccccc3)cn2)c1`: in [1], the inhibition stood at 35%.

As for `CC(C)(NC(=O)NCc1ccccc1)c1cccc(-c2cc[nH]n2)c1`, the inhibition in data set [1] worked out at 59%.

Regarding `CCOc1ncccc1-c1cccc(C(C)(C)NC(=O)Nc2ccc(Cl)c([N+](=O)[O-])c2)c1`, the inhibition in data set [1] turned out to be 95%. Also, in data set [2], the IC50 worked out at 590 nM.

With `CC(C)(NC(=O)NCc1ccccc1)c1cccc(-c2cn[nH]c2)c1`, in [1], the inhibition is 29%.

Take `CC(C)(NC(=O)Nc1ccc(Cl)c([N+](=O)[O-])c1)c1cccc(-c2nccn2Cc2ccccc2)c1`: the inhibition in data set [1] was 63%.

`CCOC(=O)n1ccc(-c2cccc(C(C)(C)NC(=O)Nc3ccc(Cl)c([N+](=O)[O-])c3)c2)n1`: the inhibition in data set [1] was determined as 98%. Moreover, the IC50 in data set [2] is 160 nM.

Turning to `CC(C)(NC(=O)NCc1ccccc1)c1cccc(-c2ccco2)c1`, the inhibition in data set [1] was determined as 10%; in the data set with Escherichia coli, 1%; with Pseudomonas aeruginosa it was 6%. In [5], the inhibition result is “inactive”. For the same compound, the inhibition at 32 µg/mL with Staphylococcus aureus [6] was determined as 0.49%.

In the case of `CC(C)(NC(=O)NCc1ccccc1)c1cccc(-c2cccs2)c1`, in [1], the inhibition worked out at 15%.

With `CC(C)(NC(=O)Nc1ccc(Cl)c([N+](=O)[O-])c1)c1cccc(-c2cc[nH]n2)c1`, the inhibition came out at 99% in [1]; 92% in [3]; 94% in the data set on Staphylococcus aureus [4]; 88% with Escherichia coli; 98% in the data set on Pseudomonas aeruginosa. The IC50 in data set [2] was determined as 110 nM; in [7], 4950 nM; in data set [8], 160 nM. In addition, the inhibition result in data set [5] and in data set [11] was “inactive” throughout. In the data set with Staphylococcus aureus [6], the inhibition at 32 µg/mL was determined as 79.3%. The inhibition entry in data set [9] and in [10] was “Active” throughout. Further, the Activity result in the data set with Caco-2 [12] and in the data set with Caco-2 [13] was “Non-toxic” each time. The remaining at 2 h in [14] and in data set [15] was above 95% in each case.

Take `CC(C)(NC(=O)Nc1ccc(Cl)c([N+](=O)[O-])c1)c1cccc(-c2cccnc2F)c1`: in data set [1], the inhibition amounted to 98%. Also, the IC50 in [2] came out at 240 nM.

Take `CCOC(=O)n1cc(-c2cccc(C(C)(C)NC(=O)Nc3ccc(Cl)c([N+](=O)[O-])c3)c2)cn1`: the inhibition in data set [1] stood at 87%. For the same compound, in data set [2], the IC50 came out at 420 nM.

As for `CC(C)(NC(=O)Nc1ccc(Cl)c([N+](=O)[O-])c1)c1cccc(-c2nccs2)c1`, in data set [1], the inhibition came to 97%. Further, the IC50 in [2] came out at 110 nM.

With `CC(C)(NC(=O)Nc1ccc(Cl)c([N+](=O)[O-])c1)c1cccc(-c2ccco2)c1`, the inhibition in [1] was determined as 99%. The IC50 in data set [2] was determined as 260 nM.
